Source: PubChem BioAssay
Most compounds without a hit are left out; they make up all but 2.8% or so of the library.
E-sel inducer: E-selectin induction in HUVECs, primary screen, imaging, HUVEC, immunofluorescence imaging, single point. normalized: neutral wells 0, TNF-alpha wells 100. activation, % at 7.58 µM. actives 0.37% (n = 260,000). AID 686992, 2013;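 active = mean E-selectin-positive cell signal at least 10% of the positive control, reached in at least 60% of replicates, without over 20% cell loss; inconclusive = no rule given, readout overlaps actives, possibly toxicity-flagged; inactive = the rest, including those meeting only one limit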
Target sequence (P16581 whole entry, looked up): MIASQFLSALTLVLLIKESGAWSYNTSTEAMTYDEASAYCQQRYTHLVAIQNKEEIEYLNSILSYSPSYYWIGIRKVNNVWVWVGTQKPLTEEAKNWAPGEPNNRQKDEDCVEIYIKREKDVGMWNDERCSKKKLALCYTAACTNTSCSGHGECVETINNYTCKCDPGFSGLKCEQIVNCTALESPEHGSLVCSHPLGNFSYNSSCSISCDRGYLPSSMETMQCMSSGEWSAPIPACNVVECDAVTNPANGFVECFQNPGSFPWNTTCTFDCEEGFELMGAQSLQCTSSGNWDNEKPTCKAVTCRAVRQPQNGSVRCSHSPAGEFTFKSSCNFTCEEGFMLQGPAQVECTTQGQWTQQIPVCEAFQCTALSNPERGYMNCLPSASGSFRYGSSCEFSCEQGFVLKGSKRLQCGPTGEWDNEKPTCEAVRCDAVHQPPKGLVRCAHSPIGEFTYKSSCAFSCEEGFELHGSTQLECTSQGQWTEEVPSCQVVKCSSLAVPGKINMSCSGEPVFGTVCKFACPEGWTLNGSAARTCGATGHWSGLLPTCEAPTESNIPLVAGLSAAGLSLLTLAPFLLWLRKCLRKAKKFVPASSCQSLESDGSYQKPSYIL
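assay system = HUVEC, human umbilical vein endothelial cells | input = 3,000 HUVEC seeded per well | medium = EGM-2 growth medium on 0.1% gelatin-coated wells | dosing = one compound dose added by pin transfer | signal = immunofluorescence imaging | read-out basis = % PE-positive cells | control set = TNF-alpha, DMSO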
SIRT5 inh: SIRT5 desuccinylase inhibitors, primary screen, biochemical, fluorescence imaging, single point, set 5; NAD-dependent protein deacylase sirtuin-5, mitochondrial (Homo sapiens), Q9NXA8; Purified SirT5, succinyl-peptide AMC, trypsin-coupled fluorescence; inhibition, % at 15 µM; actives 1.1% (n = 330,000); AID 652115, 2013; in the data active = inhibition above about 15%; inconclusive = no clear call, values can overlap the other calls
DENV2 CPE: inhibitors of DENV2 cytopathic effect, primary screen, cell-based, plate reader, single concentration; DENV2-infected cells, cytopathic effect rescue; CPE inhibition, % at 9.99 µM; actives 1.7% (n = 350,000); AID 651640, 2012; in the data active = CPE inhibition above about 20%, passing the limit was not always enough; inconclusive = no clear call, values can overlap the other calls; tested in BHK-21 cells;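 note: 0% = median of neutral control wells and 100% = median of positive control wells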
Numbers without * were called inactive; ? = inconclusive; nt = no result given.

SMILES	E-sel inducer	SIRT5 inh	DENV2 CPE
COc1ccccc1C(=O)Nc1ccc2[nH]ncc2c1	nt	-1	1
Nc1ccc2c3c(cccc13)C(=O)N(c1ccccc1)C2=O	0	2	?
COc1ccc(S(=O)(=O)Nc2ccc3c(c2)C(=O)N([C@@H](C)CO)C[C@H](C)[C@@H](CN(C)C(=O)Nc2ccc(C(F)(F)F)cc2)OCCCC[C@@H](C)O3)cc1	0	8	6
COc1ccc2c3c([nH]c2c1)[C@@H](CO)N(Cc1ccccc1Cl)CC31CN(C(=O)C2CC2)C1	2	-2	23*
CCOc1ccc(C(=O)Nc2cc(NC(=O)c3ccc(OCC)c(Cl)c3)cc(C(=O)O)c2)cc1Cl	nt	15*	2
Cc1cccc(C)c1NC(=O)CNC(=O)c1ccc2c(c1)NC(=O)CS2	0	nt	-2
COCC(=O)Nc1ccc2c(c1)OC[C@@H](C)N(C(=O)CC1CC1)C[C@H](C)[C@H](OC)CN(C)C2=O	0	2	-2
C=CCn1c(=N)n(CC(=O)c2ccc(Cl)cc2)c2ccccc21	nt	-5	7
C[C@@H]1CN([C@H](C)CO)C(=O)c2cc(NC(=O)CCC(F)(F)F)ccc2O[C@H]1CN(C)Cc1ccc(C(F)(F)F)cc1	-21	4	?
CN(C)CC(=O)N1[C@H](CO)[C@@H](c2ccccc2)C12CN(C(=O)C1CCCC1)C2	0	19*	51*
C[C@@H]1CN([C@@H](C)CO)C(=O)Cc2cc(NC(=O)NC3CCCCC3)ccc2O[C@H]1CN(C)Cc1ccc(-c2ccccc2)cc1	1	-4	-22
Cc1cccc(-c2ccc([C@H]3[C@@H](CO)N4CCCCN(C(=O)c5ccncc5)C[C@@H]34)cc2)c1	0	1	51*
CC(C)NC(=O)Nc1ccc2c(c1)C(=O)N([C@H](C)CO)C[C@H](C)[C@@H](CN(C)S(=O)(=O)c1cn(C)cn1)OCCCC[C@@H](C)O2	nt	-5	-6
CCc1ccc(OCC(=O)Nc2ncn[nH]2)cc1	0	-1	8
COCC(=O)N1CC2(C1)[C@H](c1ccccc1)[C@@H](CO)N2Cc1ccccc1OC	0	2	16
O=C(C[C@H]1C[C@H]2c3cc(NC(=O)C4CCOCC4)ccc3O[C@H]2[C@H](CO)O1)NCC1CC1	0	-22	2
C[C@@H]1CCCCO[C@H](CN(C)C(=O)c2ccncc2)[C@H](C)CN([C@H](C)CO)C(=O)c2cc(NC(=O)c3ccccc3)ccc2O1	1	1	0
C[C@H](NC(=O)C[C@H]1CC[C@@H](NC(=O)CN2CCOCC2)[C@H](CO)O1)c1ccccc1	0	2	-9
CC(=O)N1[C@H](CN(C)C(=O)c2ccccc2F)[C@@H](c2ccccc2)[C@@H]1CO	0	-3	61*
COc1ccc(O)c(/C=N/NC(=O)CN2CCS(=O)(=O)CC2)c1	0	-6	54*
O=C(C1CC1)N1[C@H](CO)[C@@H]2c3ccccc3NC[C@@H]21	0	5	nt
NC[C@H](Cc1ccccc1)NCCCCC1CCCCC1	0	nt	35*
O=C(C[C@H]1C[C@H]2c3cc(NC(=O)c4ccc5c(c4)OCO5)ccc3O[C@H]2[C@@H](CO)O1)NCc1cccnc1	0	0	-4
C[C@@H]1CN([C@H](C)CO)C(=O)CCCn2nncc2CO[C@@H]1CN(C)C(=O)Nc1cccc(C(F)(F)F)c1	0	-4	-2
COc1ccc(S(=O)(=O)Nc2cccc3c2O[C@@H](CN(C)C(=O)Nc2ccc4c(c2)OCO4)[C@@H](C)CN([C@@H](C)CO)C3=O)cc1	0	-6	2
COc1ccc2c3c(n(C)c2c1)[C@H](CO)N(C(=O)Nc1ccc(F)cc1)CC31CCN(C(=O)NC2CCCC2)CC1	1	3	-2
CCCC#Cc1ccc2c(c1)O[C@@H](CN(C)C(=O)c1cnccn1)[C@@H](C)CN([C@H](C)CO)S2(=O)=O	0	-2	5
